High-throughput results from PubChem.
The sample as a whole holds a higher share of hits than the screen did.
Ecoli tolC – blocks growth of E. coli BW25113 tolC mutant; OD615; growth inhibition, % at 10 µM (by protocol); hit rate 2.2% among 65,000;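 active = growth inhibition at or above a cutoff equal to the mean over every tested compound plus 3 SD, cut at about 60% in these data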;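 note: growth measured after 20 h incubation at 37 °C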
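Test system – E. coli BW25113 ΔtolC::kan, tolC deletion mutant strain · Detection – OD at 615 nm · Buffer or medium – LB with kanamycin 50 µg/mL · Times – 20 h compound exposure of bacteria at 37 °C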
Ecoli WT expand – growth inhibitors of E. coli BW25113 wild type | OD600 absorbance | growth inhibition, % at 100 µM | hit rate 0.15% among 98,000 | AID 710;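 active = growth inhibition above about 50% at one test dose, limit read from the data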;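 note: growth measured after 20 h incubation at 37 °C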
MMP13 inh – blocks human MMP13 activity; MMP-13 fTHP FRET cleavage, Mca fluorescence; AID 570; inhibition, % at 4 µM; hit rate 0.07% among 65,000;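 active = inhibition above the mean of compound-free control plate wells plus 3 SD, cut at about 14% in these data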;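 note: 0% = DMSO wells and 100% = wells with reference MMP-13 inhibitor after basal subtraction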
HePTP inhibitor – blocks human HePTP tyrosine phosphatase | P35236 | recombinant HePTP phosphatase activity, OD absorbance | inhibition, % at 20 µM | hit rate 0.64% among 110,000 | AID 521; in the data active = inhibition above about 50%;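 note: plate controls were vehicle for no effect and reference inhibitor for full effect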
AP ELISA ortho – orthogonal test for alternative complement pathway inhibitors; Human serum alternative complement pathway, LPS-coated ELISA, C3 deposition; tested in compound mixtures; inhibition, % at 5 µM; hit rate 0.08% among 62,000; AID 1235;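 active = inhibition above 30% in each of the two pooled mixtures holding the compound, so the lower value exceeds 30%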;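 note: 0% = serum in Mg-EGTA without compound and 100% = EDTA serum blank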
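Assay system: human serum alternative complement pathway, C3 deposition on LPS-coated wells; Dosing: 5 µM per compound in ten-compound mixtures; Detection: Anti-C3 ELISA, OD 450 nm; Buffer or medium: Mg2+-EGTA GVB++ buffer containing human serum at 1:15 dilution; Timing: 1 h at 37 °C; Replication: two different pools per compound.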
E coli RNAP – blocks E. coli RNA polymerase transcription | fluorescence transcription assay | AID 559 | hit rate 0.2% among 62,000 | inhibition, %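 (tested at 10 µM)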; in the data active = inhibition above about 20%;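 note: 0% = enzyme without compound and 100% = no enzyme blank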
Target sequence (P0A8V2 whole entry, looked up): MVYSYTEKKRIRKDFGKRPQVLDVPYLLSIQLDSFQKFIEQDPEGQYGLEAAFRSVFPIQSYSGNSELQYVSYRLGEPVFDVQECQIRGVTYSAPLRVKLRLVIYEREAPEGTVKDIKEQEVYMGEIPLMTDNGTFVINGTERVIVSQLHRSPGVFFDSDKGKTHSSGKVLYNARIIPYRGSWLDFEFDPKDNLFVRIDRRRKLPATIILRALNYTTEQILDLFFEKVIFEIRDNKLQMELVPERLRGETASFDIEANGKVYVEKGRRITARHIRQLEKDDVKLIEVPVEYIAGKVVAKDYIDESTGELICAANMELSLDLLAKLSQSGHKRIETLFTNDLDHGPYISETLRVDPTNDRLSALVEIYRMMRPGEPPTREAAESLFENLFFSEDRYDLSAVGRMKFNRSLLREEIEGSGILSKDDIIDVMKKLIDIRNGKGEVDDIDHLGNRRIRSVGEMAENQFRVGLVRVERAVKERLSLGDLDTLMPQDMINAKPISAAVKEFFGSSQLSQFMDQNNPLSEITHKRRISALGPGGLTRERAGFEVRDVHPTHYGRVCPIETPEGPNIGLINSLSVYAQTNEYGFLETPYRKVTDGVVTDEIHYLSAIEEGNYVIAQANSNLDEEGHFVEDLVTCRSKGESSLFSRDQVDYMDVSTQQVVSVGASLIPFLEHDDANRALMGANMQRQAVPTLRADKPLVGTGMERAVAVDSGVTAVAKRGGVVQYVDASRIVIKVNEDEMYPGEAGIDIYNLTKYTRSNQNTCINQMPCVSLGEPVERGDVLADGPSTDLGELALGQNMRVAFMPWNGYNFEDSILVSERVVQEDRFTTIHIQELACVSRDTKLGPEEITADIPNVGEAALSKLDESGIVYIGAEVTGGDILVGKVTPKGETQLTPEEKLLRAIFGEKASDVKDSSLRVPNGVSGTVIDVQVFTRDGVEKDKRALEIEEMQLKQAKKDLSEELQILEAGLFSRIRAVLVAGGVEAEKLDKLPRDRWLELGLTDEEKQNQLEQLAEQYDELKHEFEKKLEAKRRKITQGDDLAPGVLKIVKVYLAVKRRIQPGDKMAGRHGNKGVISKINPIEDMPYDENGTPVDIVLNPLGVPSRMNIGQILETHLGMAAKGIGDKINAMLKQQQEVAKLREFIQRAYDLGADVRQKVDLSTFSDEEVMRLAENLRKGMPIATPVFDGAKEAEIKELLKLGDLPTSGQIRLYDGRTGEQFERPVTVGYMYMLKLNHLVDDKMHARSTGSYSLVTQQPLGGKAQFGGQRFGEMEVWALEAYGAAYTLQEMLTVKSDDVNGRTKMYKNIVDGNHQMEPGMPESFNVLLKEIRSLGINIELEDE
* marks the source's active call; other numbers are inactive results.

`CCC(C)c1ccc(O)c(N)c1` (stereo unspecified) gave Ecoli tolC -4, Ecoli WT expand 27, MMP13 inh 6, HePTP inhibitor 2, AP ELISA ortho 14 and E coli RNAP 28*.
Screening O=C(CN1C(=O)/C(=C/c2ccccc2Cl)SC1=S)Nc1cccc(O)c1 returned HePTP inhibitor 2.
`CCSc1nnc(NC(=O)c2ccc(Cl)cc2)s1` gave HePTP inhibitor -14.
Screening Cc1cccc(C(=O)NC(NC(=O)c2cccc(C)c2)c2cccc([N+](=O)[O-])c2)c1 returned HePTP inhibitor 3.
Screening COc1ccc(OC)c(NS(=O)(=O)c2c(C)cc(C)cc2C)c1 returned HePTP inhibitor 3.
For Cc1nc(N2CCN(Cc3ccc4c(c3)OCO4)CC2)c2oc3ccccc3c2n1 the results were Ecoli tolC 95*, MMP13 inh -2, HePTP inhibitor -8, AP ELISA ortho 26 and E coli RNAP -5.
For O=c1[nH]c(O)c(C=Nc2ccc(F)c(F)c2)c(=O)[nH]1 the results were HePTP inhibitor 3.
For O=C(Nc1cccc(C(F)(F)F)c1)N1CCC(c2nc(-c3ccc(F)cc3)no2)CC1 the results were Ecoli tolC 89*, Ecoli WT expand -1, MMP13 inh 2, HePTP inhibitor -3, AP ELISA ortho -30 and E coli RNAP -1.
Screening COc1ccc(-c2nnc(NC(=O)c3ccc(S(=O)(=O)N4CCCc5ccccc54)cc3)o2)cc1 returned Ecoli tolC 15, Ecoli WT expand -7, MMP13 inh -5, HePTP inhibitor -1, AP ELISA ortho 27 and E coli RNAP 4.
Screening Nc1nc(CN2CCN(c3cccc(Cl)c3)CC2)nc(N2CCCc3ccccc32)n1 returned Ecoli tolC 100*, Ecoli WT expand -6, MMP13 inh 1, HePTP inhibitor 4, AP ELISA ortho 3 and E coli RNAP 6.
CC1CCN(S(=O)(=O)c2ccc(NC(=O)c3ccc(-c4ccccc4)cc3)cc2)CC1 was read as HePTP inhibitor -3.
`COC(=O)c1c(NC(=O)Cc2cccs2)sc2c1CCCC2` gave Ecoli tolC 70*, Ecoli WT expand -14, MMP13 inh -4, HePTP inhibitor 6, AP ELISA ortho -1 and E coli RNAP 11.
`CCC(C)(C)n1nnnc1C(c1cc2ccc(C)cc2[nH]c1=O)N(Cc1cccnc1)Cc1ccco1` (stereo unspecified) gave Ecoli tolC 71*, Ecoli WT expand -9, MMP13 inh -3, HePTP inhibitor 5, AP ELISA ortho 5 and E coli RNAP 2.
For COc1ccc(OC)c(N=Cc2c(O)n(-c3ccccc3C)c(=O)[nH]c2=O)c1 the results were HePTP inhibitor -6.
For CCc1nnc(NS(=O)(=O)c2ccc(NS(=O)(=O)c3ccc4c(c3)C(=O)c3ccccc3-4)cc2)s1 the results were HePTP inhibitor -13.
Screening N#Cc1c(C(F)(F)F)cc(-c2cccs2)nc1SCC(=O)Nc1ccc(S(N)(=O)=O)cc1 returned HePTP inhibitor 73*.
Screening O=C(O)c1cc(N2C(=O)C=CC2=O)ccc1Cl returned HePTP inhibitor 50*.
Screening CCN(CC)c1ccc(N2C(=O)/C(=C/c3ccc(C(=O)O)cc3)SC2=S)cc1 returned HePTP inhibitor 104*.
Screening Cc1cc(I)c2c(c1)C1C=CCC1C(C(=O)O)N2 (stereo unspecified) returned HePTP inhibitor 102*.
CCOC(=O)C1CN(c2cc3c(cc2F)c(=O)c(C(=O)O)cn3CC)OC1C(=O)OCC (stereo unspecified) was read as Ecoli tolC 98*, Ecoli WT expand 10, MMP13 inh -8, HePTP inhibitor 5, AP ELISA ortho 13 and E coli RNAP 8.
CN1/C(=C\C(=O)COC(=O)C2COc3ccccc3O2)C(C)(C)c2ccccc21 (stereo unspecified) was read as Ecoli tolC -1, Ecoli WT expand -11, MMP13 inh -6, HePTP inhibitor -6, AP ELISA ortho -32 and E coli RNAP 5.
`O=C(NCc1nc2ccccc2[nH]1)c1ccco1` gave Ecoli WT expand 16, MMP13 inh 3, HePTP inhibitor 0, AP ELISA ortho -4 and E coli RNAP 25*.
For CCCc1ccc(Oc2cn[nH]c2-c2ccc(O)cc2O)cc1 the results were Ecoli tolC 100*, Ecoli WT expand 8, MMP13 inh 2, HePTP inhibitor 1, AP ELISA ortho 24 and E coli RNAP 7.
CCc1nnc(NC(=O)c2ccc(S(=O)(=O)N(CC)Cc3ccccc3)cc2)o1 was read as Ecoli tolC 100*, Ecoli WT expand 2, MMP13 inh 0, HePTP inhibitor 2, AP ELISA ortho 12 and E coli RNAP -7.
For C=CCN=C1CC(C)(C)CC(=O)/C1=C(/O)CCC the results were HePTP inhibitor 102*.
`CC(=O)c1ccc(C(=O)Nc2nnc(-c3ccc(Cl)cc3)o2)cc1` gave Ecoli tolC 100*, MMP13 inh 1, HePTP inhibitor 2, AP ELISA ortho 21 and E coli RNAP -1.
For COc1ccc(Oc2cn[nH]c2-c2ccc(O)cc2O)cc1 the results were Ecoli tolC 94*, Ecoli WT expand 22, MMP13 inh 3, HePTP inhibitor 1, AP ELISA ortho 2 and E coli RNAP 9.
For CCOC(=O)c1sc(NC(=O)CSc2n[nH]c(-c3ccccc3)n2)c(C#N)c1C the results were Ecoli tolC 100*, Ecoli WT expand -11, MMP13 inh -15, HePTP inhibitor 17, AP ELISA ortho 7 and E coli RNAP 7.
For CCOC(=O)c1cn(CC)c2cc(N3CCCCC3)c(F)cc2c1=O the results were Ecoli tolC 100*, MMP13 inh -2, HePTP inhibitor 8, AP ELISA ortho 11 and E coli RNAP 2.
`COCC(C)OC(=O)C(C#N)c1nc2ccccc2nc1N1CCN(Cc2ccccc2)CC1` (stereo unspecified) gave Ecoli tolC 38, Ecoli WT expand -7, MMP13 inh -1, HePTP inhibitor 9, AP ELISA ortho 12 and E coli RNAP 1.
Screening Cn1c(CSc2nc3ccccc3s2)n[nH]c1=S returned Ecoli tolC 29, Ecoli WT expand 17, MMP13 inh 1, HePTP inhibitor 7, AP ELISA ortho 4 and E coli RNAP 4.
COc1ccc(C(=O)N2c3cc4c(cc3C(C)=CC2(C)C)OCO4)cc1 was read as Ecoli tolC 74*, Ecoli WT expand -8, MMP13 inh 2, HePTP inhibitor 2, AP ELISA ortho 1 and E coli RNAP 10.
`CCOC(=O)c1c(NC(=O)Oc2ccccc2)sc2c1CCC2` gave HePTP inhibitor 4.
`FC(F)(F)c1cccc(-c2nnc3ccc(C(F)(F)F)cn23)c1` gave Ecoli tolC 0, Ecoli WT expand 11, MMP13 inh -7, HePTP inhibitor -5, AP ELISA ortho -13 and E coli RNAP -3.
`CC(C)COc1ccc(C(=O)Nc2ccc(-c3nc4ncccc4o3)cc2)cc1` gave HePTP inhibitor 8.
CC(C)(C)n1nnnc1C(c1cccs1)N1CCCC2(CCCCC2)C1 (stereo unspecified) was read as Ecoli tolC 35, Ecoli WT expand 0, MMP13 inh -2, HePTP inhibitor 7, AP ELISA ortho 18 and E coli RNAP -5.
Screening NS(=O)(=O)c1cccc(NC(=O)c2sc3ccccc3c2Cl)c1 returned HePTP inhibitor 5.
